Measured values: ChEMBL document CHEMBL1149716, “Synthesis and antidiabetic activity of 2,5-disubstituted-3-imidazol-2-yl-pyrrolo[2,3-b]pyridines and thieno[2,3-b]pyridines” (2007)
The source made the active and inactive calls. The calls are words filed in the database; no cut-off is given here.

Experiments:
[1] = Insulinotropic activity in rat RIN5F cells assessed as glucose dependent insulin secretion per ug of total protein at 10 uM; type: functional
In short: (§1)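 RIN5F cells seeded at 0.2×10^6 per well and grown overnight to 80% confluence. Preincubated 40 min in Krebs-Ringer Hepes buffer (1.1 mM glucose, 0.5% BSA, pH 7.4). Then exposed 30 min at 37 °C to compound with 16.7 mM glucose. Supernatant insulin by rat insulin ELISA, normalized to total protein (pg/μg/h). n = 3, mean ± SD.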

[2] = Insulinotropic activity in rat RIN5F cells assessed as glucose dependent insulin secretion per ug of total protein at 0.1 uM; type: functional; in short: as §1
[3] = Insulinotropic activity in rat RIN5F cells assessed as glucose dependent insulin secretion per ug of total protein at 1 uM; type: functional; in short: as §1
Mus musculus [4] = assay: Antidiabetic activity in overnight fasted C57BL/6J mouse assessed as reduction in serum glucose level at 1 uM to 100 uM, ip after 120 mins; type: functional, organism-based
In short: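 Male C57BL/6J mice (8–12 weeks, 25–30 g), n = 6 per group, fasted overnight. Single ip dose of 1, 10 or 100 μM/kg/10 mL in saline (saline vehicle control). Retro-orbital blood under light ether at 0, 30, 60 and 120 min. Serum glucose by GOD/POD method, duplicate samples. Baseline-corrected curves and 0–120 min AUC; mean ± SEM.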

Mus musculus [5] = assay: Antidiabetic activity in ip dosed overnight fasted C57BL/6J mouse assessed as serum insulin level by ELISA; type: functional, organism-based
In short: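 Male C57BL/6J mice (8–12 weeks, 25–30 g), randomized into groups of n = 6 by fed glucose and fasted overnight. Single ip dose of 1, 10 or 100 μM/kg/10 mL, suspended in normal saline (saline vehicle control). Retro-orbital blood taken under light ether at 30 min. Serum stored at -70 °C, then assayed by rat/mouse insulin ELISA. Mean ± SEM.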

[6] = Insulinotropic activity in rat RIN5F cells assessed as insulin secretion per ug of total protein at 1 uM; type: functional
In short: (§2)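 RIN5F cells seeded at 0.2×10^6 per well, grown overnight to 80% confluence, then preincubated 40 min in Krebs-Ringer Hepes buffer (1.1 mM glucose, 0.5% BSA, pH 7.4). Incubated 30 min at 37 °C with compound in the absence of glucose (0 mM). Secreted insulin by rat insulin ELISA, normalized to total protein (pg/μg/h). n = 3, mean ± SD.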

[7] = Insulinotropic activity in rat RIN5F cells assessed as insulin secretion per ug of total protein at 0.1 uM; type: functional; in short: as §2
[8] = Insulinotropic activity in rat RIN5F cells assessed as insulin secretion per ug of total protein at 10 uM; type: functional; in short: as §2
Mus musculus [9] = assay: Antidiabetic activity in overnight fasted C57BL/6J mouse assessed as reduction in serum glucose level at 1 uM to 100 uM, ip after 30 mins; type: functional, organism-based
In short: (§3)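 Male C57BL/6J mice (8–12 weeks, 25–30 g, bred in-house) randomized into groups (n = 6) by fed glucose, fasted overnight with water ad libitum. Compounds suspended in normal saline given ip at 1, 10 and 100 μM/kg/10 mL right after 0 min bleed. Retro-orbital blood under light ether at 0, 30, 60, 120 min; serum glucose by GOD/POD method, duplicate samples; mean ± SEM.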

Mus musculus [10] = assay: Antidiabetic activity in overnight fasted C57BL/6J mouse assessed as reduction in serum glucose level at 1 uM to 100 uM, ip after 60 mins; type: functional, organism-based; in short: as §3

| Compound | Activity [1] [pg/h] | Activity [2] [pg/h] | Activity [3] [pg/µg/h] | also measured |
| --- | --- | --- | --- | --- |
| Clc1cnc2[nH]c(Cc3ccccc3)c(C3=NCCN3)c2c1 | 31.9 | 14.4 | 18.3 | – |
| Clc1cnc2[nH]cc(C3=NCCN3)c2c1 | 29.6 | 12.4 | 15.2 | – |
| Clc1cnc2sc(Cc3ccccc3)c(C3=NCCN3)c2c1 | 31.9 | 13.9 | 18.2 | – |
| CCc1[nH]c2ncc(Cl)cc2c1C1=NCCN1 | 39.9 | 18.9 | 26.1 | – |
| Clc1cnc2scc(C3=NCCN3)c2c1 | 29 | 12.6 | 15 | – |
| CCc1[nH]c2ncccc2c1C1=NCCN1 | 29.1 | 13.3 | 16.4 | – |
| c1ccc(Cc2sc3ncccc3c2C2=NCCN2)cc1 | 31.6 | 14.4 | 18.8 | – |
| Cc1sc2ncc(Cl)cc2c1C1=NCCN1 | 41.5 | 19.2 | 27.5 | Activity (Mus musculus [4]): Active; Activity (Mus musculus [5]): Dose-dependent effect |
| c1cnc2[nH]c(C3CCCCC3)c(C3=NCCN3)c2c1 | 28 | 12.4 | 14.3 | – |
| CCc1sc2ncc(Cl)cc2c1C1=NCCN1 | 39.8 | 18.5 | 26.5 | – |
| c1ccc(Cc2[nH]c3ncccc3c2C2=NCCN2)cc1 | 32.6 | 14.8 | 18.2 | – |
| Cc1[nH]c2ncc(Cl)cc2c1C1=NCCN1 | 41.7 | 19.3 | 27.7 | Activity (Mus musculus [4]): Active; Activity (Mus musculus [5]): Dose-dependent effect |
| c1cnc2scc(C3=NCCN3)c2c1 | 28.2 | 12.2 | 14.2 | – |
| CCCCNC(=O)NS(=O)(=O)c1ccc(C)cc1 [TOLBUTAMIDE] | 35.2 | 20 | – | Activity [6]: 20.7 pg/h; Activity [7]: 19.7 pg/h; Activity [8]: 34.4 pg/h |
| Cc1[nH]c2ncccc2c1C1=NCCN1 | 32.4 | 14.9 | 18 | – |
| Clc1cnc2[nH]c(C3CCCCC3)c(C3=NCCN3)c2c1 | 28.9 | 12.6 | 15 | – |
| Clc1cnc2sc(-c3ccccc3)c(C3=NCCN3)c2c1 | 39 | 18 | 25.4 | – |
| Clc1cnc2[nH]c(-c3ccccc3)c(C3=NCCN3)c2c1 | 39.2 | 18.2 | 25.5 | – |
| c1cnc2[nH]cc(C3=NCCN3)c2c1 | 28 | 12.1 | 14.1 | – |
| Cc1[nH]c2ccc(Cl)cc2c1C1=NCCN1 | 36.5 | 16.3 | 22.4 | Activity (Mus musculus [9]): Active; Activity (Mus musculus [10]): Active |
| Cc1sc2ncccc2c1C1=NCCN1 | 31.8 | 14.5 | 18.9 | – |
| CCc1sc2ncccc2c1C1=NCCN1 | 29.1 | 13 | 15.5 | – |
| c1ccc(-c2[nH]c3ncccc3c2C2=NCCN2)cc1 | 32.5 | 14.1 | 18.1 | – |
| c1ccc(-c2sc3ncccc3c2C2=NCCN2)cc1 | 31.9 | 14.7 | 18 | – |
| c1cnc2sc(C3CCCCC3)c(C3=NCCN3)c2c1 | 28.1 | 12.6 | 14.7 | – |
| Clc1cnc2sc(C3CCCCC3)c(C3=NCCN3)c2c1 | 28.7 | 12.9 | 15.1 | – |
